Measured values as given in ChEMBL document CHEMBL5029186, “Searching for New Microbiome-Targeted Therapeutics through a Drug Repurposing Approach” (J Med Chem, 2021).
Each block holds one compound with its values, some of them ahead of it.

Experiments:
[1] = Drug metabolism in mini gut model assessed as metabolite formation by LC-MS/MS analysis; type: ADME, tissue-based
How it was run: (§1)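 Anaerobic mini gut model: stool homogenized in pre-reduced mGAM (10 mL/g), settled 5 min, 50 μL slurry into 450 μL mGAM; compound 20 μM in DMSO (final DMSO 0.22%); 37 °C, 5% H₂/10% CO₂/85% N₂, up to 24 h; donor 1; triplicate. Supernatant acetonitrile-precipitated (1:3), LC–MS at 45 °C, 0.45 mL/min; metabolites analysed versus feces-free reference incubation in mGAM.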

[2] = Stability in human gut microbes assessed as half life by LC-MS analysis; type: ADME
How it was run: (§2)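 Compound 20 μM (DMSO vehicle, final 0.22%) incubated anaerobically at 37 °C in mGAM inoculated with donor 1 fecal slurry (1:10 slurry, 50 μL into 450 μL) and in bacteria-free mGAM as reference, up to 24 h, triplicate. Samples mixed with 3 volumes cold acetonitrile, centrifuged 21,100g 15 min 4 °C; supernatant analysed by LC–MS (45 °C, 0.45 mL/min) for remaining parent drug.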

[3] = Drug metabolism in human gut microbes assessed as metabolite formation by LC-MS/MS analysis; type: ADME; how it was run: as §1
[4] = Stability of compound in mini gut model assessed as half life by LC-MS analysis; type: ADME, tissue-based; how it was run: as §2
[5] = Stability of compound in mini gut model at 24 hrs by LC-MS analysis; type: ADME, tissue-based; how it was run: as §2

SMILES: C1N2CN3CN1CN(C2)C3 [METHENAMINE]
Drug metabolism [1]: Metabolite_Notdetected
half-life [2]: 10 h
Drug metabolism [3]: Metabolite_Detected
half-life [4]: 10 h

SMILES: CCN(CC)C(=O)/C(C#N)=C/c1cc(O)c(O)c([N+](=O)[O-])c1 [ENTACAPONE]
Drug metabolism [1]: Metabolite_Notdetected
Drug metabolism [3]: Metabolite_Detected

SMILES: COC1=C(OC)C(=O)C(CCCCCCCCCCO)=C(C)C1=O [IDEBENONE]
Drug metabolism [1]: Metabolite_Notdetected
Drug metabolism [3]: Metabolite_Detected

SMILES: O=S(=O)([O-])CCS.[Na+] [MESNA]
Drug metabolism [1]: Metabolite_Detected
Drug metabolism [3]: Metabolite_Detected
Stability [5]: Unstable

SMILES: NS(=O)(=O)c1cc2c(cc1Cl)NCNS2(=O)=O [HYDROCHLOROTHIAZIDE]
Drug metabolism [1]: Metabolite_Notdetected
half-life [2]: > 48 h
Drug metabolism [3]: Metabolite_Notdetected
half-life [4]: > 48 h

SMILES: Cl.Oc1noc2c1CCNC2
Drug metabolism [1]: Metabolite_Notdetected
Drug metabolism [3]: Metabolite_Notdetected
Stability [5]: Unstable

SMILES: N[C@@H](Cc1ccc(O)c(O)c1)C(=O)O [LEVODOPA]
Drug metabolism [1]: Metabolite_Notdetected
half-life [2]: 30 h
Drug metabolism [3]: Metabolite_Detected
half-life [4]: 30 h

Further lines, results first:

Drug metabolism [1]: Metabolite_Notdetected
Drug metabolism [3]: Metabolite_Notdetected
Stability [5]: Unstable
SMILES: O=C([O-])[C@H]1/C(=C/CO)O[C@@H]2CC(=O)N21.[K+] [CLAVULANATE POTASSIUM]

Drug metabolism [1]: Metabolite_Detected
Drug metabolism [3]: Metabolite_Detected
Stability [5]: Unstable
SMILES: CCCc1nc(C(C)(C)O)c(C(=O)OCc2oc(=O)oc2C)n1Cc1ccc(-c2ccccc2-c2nnn[nH]2)cc1 [OLMESARTAN MEDOXOMIL]

Drug metabolism [1]: Metabolite_Notdetected
half-life [2]: > 48 h
Drug metabolism [3]: Metabolite_Notdetected
half-life [4]: > 48 h
SMILES: CCCCNc1ccc(C(=O)OCCOCCOCCOCCOCCOCCOCCOCCOCCOC)cc1 [BENZONATATE]
